Experiments:
[1] = molecular target: Angiotensin-converting enzyme 2 (Homo sapiens, UniProt Q9BYF1); assay: Inhibition of his-tagged SARS-COV2 S-RBD binding to C-terminal Fc-tagged human ACE2 expressed in HEK293 cells incubated for 2 hrs by Alphascreen assay; format: cell-based
Summary of the method: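 ACE2-Fc (2 nM) with His-tagged spike RBD, Wuhan variant (5 nM), plus protein A acceptor and nickel chelate donor beads (5 μg/mL each), in 20 mM Tris pH 7.4, 150 mM KCl, 0.05% CHAPS. Compounds added from 100× DMSO dilutions, in duplicate. 2 h at room temperature, then luminescence read. 100% = signal without RBD; 0% = both proteins plus DMSO.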

[2] = organism: Homo sapiens; assay: Selectivity index, ratio of IC50 for his tagged human PD-1/human Fc tagged PDL-1 interaction to IC50 for his-tagged FC tagged SARS-COV2 S-RBD binding to ACE2 (unknown origin)
[3] = molecular target: Programmed cell death protein 1/Programmed cell death 1 ligand 1 (Homo sapiens, UniProt Q15116+Q9NZQ7); assay: Inhibition of C-terminal his tagged human PD-1/human Fc tagged PDL-1 interaction expressed in HEK293 cells incubated for 2 hrs AlphaScreen assay; format: cell-based
Programmed cell death protein 1/Programmed cell death 1 ligand 1, sequence (Q15116 whole entry): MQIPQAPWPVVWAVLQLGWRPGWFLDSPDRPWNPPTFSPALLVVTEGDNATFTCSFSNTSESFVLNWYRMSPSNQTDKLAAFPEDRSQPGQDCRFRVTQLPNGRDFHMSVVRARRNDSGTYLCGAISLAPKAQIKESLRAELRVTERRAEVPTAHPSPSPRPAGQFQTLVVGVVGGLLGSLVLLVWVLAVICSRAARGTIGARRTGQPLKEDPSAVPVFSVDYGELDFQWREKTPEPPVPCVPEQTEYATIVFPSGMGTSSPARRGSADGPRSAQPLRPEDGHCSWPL
Programmed cell death protein 1/Programmed cell death 1 ligand 1, sequence (Q9NZQ7 whole entry): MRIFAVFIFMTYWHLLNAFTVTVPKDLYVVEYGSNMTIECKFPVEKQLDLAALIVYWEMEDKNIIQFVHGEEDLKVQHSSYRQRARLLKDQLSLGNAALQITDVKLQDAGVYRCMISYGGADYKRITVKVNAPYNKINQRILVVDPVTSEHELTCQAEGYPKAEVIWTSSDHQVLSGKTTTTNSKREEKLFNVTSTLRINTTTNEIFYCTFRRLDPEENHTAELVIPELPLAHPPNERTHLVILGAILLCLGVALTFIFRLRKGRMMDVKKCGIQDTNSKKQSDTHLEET

Angiotensin-converting enzyme 2, sequence (Q9BYF1 whole entry): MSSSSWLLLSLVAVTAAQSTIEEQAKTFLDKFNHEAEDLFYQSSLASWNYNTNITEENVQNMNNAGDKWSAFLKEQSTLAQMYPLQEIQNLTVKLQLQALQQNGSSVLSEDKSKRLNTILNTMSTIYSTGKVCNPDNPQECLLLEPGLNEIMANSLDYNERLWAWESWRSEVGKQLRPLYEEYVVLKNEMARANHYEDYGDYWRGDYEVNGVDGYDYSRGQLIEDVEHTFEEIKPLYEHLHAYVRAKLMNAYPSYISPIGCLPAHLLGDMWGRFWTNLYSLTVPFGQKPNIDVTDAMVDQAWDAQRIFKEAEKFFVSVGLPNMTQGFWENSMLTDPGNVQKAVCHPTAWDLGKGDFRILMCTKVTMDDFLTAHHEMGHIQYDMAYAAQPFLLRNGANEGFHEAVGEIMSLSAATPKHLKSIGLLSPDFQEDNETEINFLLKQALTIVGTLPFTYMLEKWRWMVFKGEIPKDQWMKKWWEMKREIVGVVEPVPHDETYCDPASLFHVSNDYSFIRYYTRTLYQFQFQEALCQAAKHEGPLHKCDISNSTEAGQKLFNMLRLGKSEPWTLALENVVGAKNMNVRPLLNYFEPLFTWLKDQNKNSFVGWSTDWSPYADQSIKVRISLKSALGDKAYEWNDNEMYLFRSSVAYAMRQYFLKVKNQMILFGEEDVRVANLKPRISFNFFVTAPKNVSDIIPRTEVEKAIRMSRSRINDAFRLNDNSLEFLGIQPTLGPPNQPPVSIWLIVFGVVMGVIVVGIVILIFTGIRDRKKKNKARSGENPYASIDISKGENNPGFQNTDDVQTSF

## COc1cc(O)c(-c2c(O)cc(OC)c3c2C=C[C@](C)(CCC2=C(C)CCCC2(C)C)O3)c2c1O[C@](C)(CCC1=C(C)CCCC1(C)C)C=C2
[1]
  IC50: 1 µM
[2]
  Ratio IC50: 5.9
[3]
  IC50: 6 µM

## COc1cc(OC(C)=O)c(-c2c(OC(C)=O)cc(OC)c3c2C=C[C@@](C)(CCC2=C(C)CCCC2(C)C)O3)c2c1O[C@](C)(CCC1=C(C)CCCC1(C)C)C=C2
[1]
  IC50: 65 µM
[3]
  IC50: > 50 µM

## Oc1ccc([C@@H]2c3c(O)cc(O)cc3[C@@H]3c4c(cc(O)cc4[C@H]2[C@@H]2c4cc(O)cc5c4[C@@H](c4cc(O)cc(O)c4[C@H]2c2ccc(O)cc2)[C@H](c2ccc(O)cc2)O5)O[C@H]3c2ccc(O)cc2)cc1
[1]
  IC50: 0.25 µM

## COc1cc(OC(C)=O)c(-c2c(OC(C)=O)cc(OC)c3c2C=C[C@](C)(CCC2=C(C)CCCC2(C)C)O3)c2c1O[C@](C)(CCC1=C(C)CCCC1(C)C)C=C2
[1]
  IC50: 7.3 µM
[2]
  Ratio IC50: 5
[3]
  IC50: 37 µM

## COc1cc(OC(C)=O)cc2c1OC(C)(CCC1=C(C)CCCC1(C)C)C=C2 (configuration not stated)
[1]
  IC50: 63 µM
[2]
  Ratio IC50: 1
[3]
  IC50: 66 µM
